The source made the active and inactive calls. The calls are words filed in the database; no cut-off is given here.
Key:
[1] = molecular target: T1, Mineralocorticoid receptor (Homo sapiens, UniProt P08235); assay: Antagonist activity at human mineralocorticoid receptor overexpressed in CHOK1 cells assessed as inhibition of aldosterone-induced protein interaction with coactivator peptide after 6 hrs by luminescence assay; format: cell-based, CHO-K1
T1 sequence (P08235 whole entry): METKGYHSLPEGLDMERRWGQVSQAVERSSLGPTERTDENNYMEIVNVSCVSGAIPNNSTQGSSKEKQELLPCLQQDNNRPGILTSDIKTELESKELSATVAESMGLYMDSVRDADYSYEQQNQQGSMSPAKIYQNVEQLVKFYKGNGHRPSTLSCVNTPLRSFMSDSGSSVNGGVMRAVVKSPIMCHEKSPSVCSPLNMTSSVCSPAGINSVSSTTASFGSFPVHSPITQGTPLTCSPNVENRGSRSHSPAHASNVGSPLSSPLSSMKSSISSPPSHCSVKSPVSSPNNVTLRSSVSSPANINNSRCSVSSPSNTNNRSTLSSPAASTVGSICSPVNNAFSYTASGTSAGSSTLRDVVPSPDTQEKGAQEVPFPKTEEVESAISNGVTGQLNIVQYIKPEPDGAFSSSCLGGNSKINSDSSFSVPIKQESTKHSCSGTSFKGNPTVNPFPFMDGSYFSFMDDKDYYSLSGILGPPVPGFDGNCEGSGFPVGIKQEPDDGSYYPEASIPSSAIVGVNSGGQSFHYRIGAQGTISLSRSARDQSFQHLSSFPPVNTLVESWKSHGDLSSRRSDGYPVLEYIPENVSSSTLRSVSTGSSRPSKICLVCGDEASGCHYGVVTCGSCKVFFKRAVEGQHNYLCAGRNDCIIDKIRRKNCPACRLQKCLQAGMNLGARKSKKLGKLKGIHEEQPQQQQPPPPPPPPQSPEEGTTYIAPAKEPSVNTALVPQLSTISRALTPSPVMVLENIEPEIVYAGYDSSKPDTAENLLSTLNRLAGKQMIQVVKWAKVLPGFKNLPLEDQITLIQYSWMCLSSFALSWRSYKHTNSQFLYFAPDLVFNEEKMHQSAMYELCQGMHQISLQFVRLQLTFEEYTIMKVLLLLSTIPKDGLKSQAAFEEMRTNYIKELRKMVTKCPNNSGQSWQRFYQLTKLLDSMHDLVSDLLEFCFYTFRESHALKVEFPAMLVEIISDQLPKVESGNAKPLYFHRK

Androgen receptor = molecular target: T2, Androgen receptor (Homo sapiens, UniProt P10275); assay: Antagonist activity at human androgen receptor expressed in CHOK1 cells assessed as inhibition of D(-)-norgestrel-induced protein interaction with steroid receptor co-activator peptide after 24 hrs by beta-galactosidase reporter gene assay; format: cell-based, CHO-K1
T2 sequence (P10275 whole entry): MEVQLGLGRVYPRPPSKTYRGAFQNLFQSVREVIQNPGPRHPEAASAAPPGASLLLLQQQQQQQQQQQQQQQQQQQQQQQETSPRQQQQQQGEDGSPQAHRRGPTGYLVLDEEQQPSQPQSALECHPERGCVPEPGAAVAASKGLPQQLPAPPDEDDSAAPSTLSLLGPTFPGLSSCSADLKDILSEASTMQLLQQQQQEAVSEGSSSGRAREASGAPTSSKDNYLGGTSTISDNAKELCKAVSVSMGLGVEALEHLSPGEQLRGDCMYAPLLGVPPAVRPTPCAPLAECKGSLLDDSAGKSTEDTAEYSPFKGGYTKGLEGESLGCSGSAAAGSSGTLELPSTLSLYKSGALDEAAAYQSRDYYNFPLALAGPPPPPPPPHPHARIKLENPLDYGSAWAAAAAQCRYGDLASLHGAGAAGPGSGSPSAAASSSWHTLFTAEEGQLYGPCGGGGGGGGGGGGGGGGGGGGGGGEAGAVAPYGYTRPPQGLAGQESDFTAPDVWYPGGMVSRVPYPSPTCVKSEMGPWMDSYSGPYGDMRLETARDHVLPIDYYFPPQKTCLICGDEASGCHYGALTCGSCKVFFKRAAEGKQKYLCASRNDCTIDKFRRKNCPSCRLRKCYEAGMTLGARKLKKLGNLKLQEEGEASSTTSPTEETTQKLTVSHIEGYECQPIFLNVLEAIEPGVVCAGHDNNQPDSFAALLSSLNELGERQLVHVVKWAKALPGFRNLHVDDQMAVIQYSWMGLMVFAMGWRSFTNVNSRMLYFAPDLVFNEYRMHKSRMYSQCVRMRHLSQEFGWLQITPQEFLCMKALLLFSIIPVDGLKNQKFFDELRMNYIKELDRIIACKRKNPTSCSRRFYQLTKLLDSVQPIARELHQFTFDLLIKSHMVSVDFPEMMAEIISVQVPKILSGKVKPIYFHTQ

[2] = Fraction unbound in 10% rat plasma; format: ADME, cell-free; settings: 10% plasma
Procedure, shortened: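 Free fraction measured in the presence of 10% plasma (human or rat), taken as correlating with the free fraction in whole plasma.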

Rattus norvegicus = assay: Natriuretic activity in po dosed WKY rat measured over 6 hrs; format: functional, organism-based
[3] = Plasma protein binding in human; format: ADME, cell-free; settings: read-out: PPB
[4] = Plasma protein binding in rat; format: ADME, cell-free; settings: read-out: PPB
[5] = molecular target: T1, Mineralocorticoid receptor; assay: Binding affinity to mineralocorticoid receptor (unknown origin)
Homo sapiens [6] = species on record: Homo sapiens; assay: Selectivity ratio of IC50 for human androgen receptor to IC50 for human mineralocorticoid receptor
Homo sapiens [7] = species on record: Homo sapiens; assay: Selectivity ratio of IC50 for human glucocorticoid receptor to IC50 for human mineralocorticoid receptor
Homo sapiens [8] = species on record: Homo sapiens; assay: Selectivity ratio of IC50 for human estrogen receptor alpha to IC50 for human mineralocorticoid receptor
Homo sapiens [9] = species on record: Homo sapiens; assay: Selectivity ratio of IC50 for human estrogen receptor beta to IC50 for human mineralocorticoid receptor
Homo sapiens [10] = species on record: Homo sapiens; assay: Selectivity ratio of IC50 for human progesterone receptor beta to IC50 for human mineralocorticoid receptor

| SMILES | IC50 [1] | IC50 (Androgen receptor) | fraction unbound [2] | fraction unbound [3] | fraction unbound [4] | Ki [5] | Ratio IC50 (Homo sapiens [6]) | Ratio IC50 (Homo sapiens [7]) | Ratio IC50 (Homo sapiens [8]) | Ratio IC50 (Homo sapiens [9]) | Ratio IC50 (Homo sapiens [10]) | Activity (Rattus norvegicus) |
| --- | --- | --- | --- | --- | --- | --- | --- | --- | --- | --- | --- | --- |
| C[C@H](c1ccc(F)cc1)N1C(=O)O[C@](Cc2ccccc2)(c2nc3cc(NS(C)(=O)=O)ccc3[nH]2)C1=O | 0.22 µM | 13 µM | 0.064 | – | – | – | – | – | – | – | – | Active |
| C[C@H](c1ccc(F)cc1)N1C(=O)O[C@](Cc2ccccc2)(c2nc3c(NS(C)(=O)=O)cccc3[nH]2)C1=O | 0.21 µM | 11 µM | 0.064 | – | – | – | – | – | – | – | – | – |
| C[C@H](c1ccc(F)cc1)N1C(=O)O[C@](Cc2ccccc2)(c2nc3cc(Cl)ccc3[nH]2)C1=O | 0.16 µM | 3.1 µM | 0.01 | < 0.01 | < 0.01 | 0.002 µM | – | – | – | – | – | Active |
| C[C@H](c1ccc(F)cc1)N1C(=O)O[C@](Cc2ccccc2)(c2nc3cc(-c4cc[nH]n4)ccc3[nH]2)C1=O | 0.12 µM | 3.1 µM | 0.017 | – | – | – | – | – | – | – | – | – |

Further lines, with some results ahead:

| IC50 [1] | IC50 (Androgen receptor) | fraction unbound [2] | fraction unbound [3] | fraction unbound [4] | Ki [5] | Ratio IC50 (Homo sapiens [6]) | Ratio IC50 (Homo sapiens [7]) | Ratio IC50 (Homo sapiens [8]) | Ratio IC50 (Homo sapiens [9]) | Ratio IC50 (Homo sapiens [10]) | SMILES | Activity (Rattus norvegicus) |
| --- | --- | --- | --- | --- | --- | --- | --- | --- | --- | --- | --- | --- |
| 0.12 µM | 3 µM | 0.007 | < 0.01 | < 0.01 | – | – | – | – | – | – | C[C@H](c1ccc(F)cc1)N1C(=O)O[C@](Cc2ccccc2)(c2nc3cc(C(F)(F)F)ccc3[nH]2)C1=O | – |
| 0.04 µM | 7.7 µM | 0.065 | – | – | – | > 40 | > 40 | > 40 | > 40 | > 40 | C[C@H](c1ccc(F)cc1)N1C(=O)O[C@](Cc2ccccc2)(c2nc3cc(N4CCOCC4)ccc3[nH]2)C1=O | Dose-dependent effect |
| 0.039 µM | 3.4 µM | – | – | – | – | 90 | > 40 | > 40 | > 40 | > 40 | Cc1nocc1-c1ccc2[nH]c([C@@]3(Cc4ccccc4)OC(=O)N([C@H](C)c4ccc(F)cc4)C3=O)nc2c1 | – |
| 0.034 µM | 3.7 µM | 0.008 | < 0.01 | < 0.01 | – | 110 | > 40 | > 40 | > 40 | > 40 | C[C@H](c1ccc(F)cc1)N1C(=O)O[C@](Cc2ccccc2)(c2nc3cc(-c4cccnc4)ccc3[nH]2)C1=O | Active |

— ChEMBL document CHEMBL3576820, “Discovery of benzimidazole oxazolidinediones as novel and selective nonsteroidal mineralocorticoid receptor antagonists” (ACS Med Chem Lett, 2015)
